Laboratory results taken from ChEMBL document CHEMBL1142586, “Bisnortriterpenes from Salacia madagascariensis” (J Nat Prod, 2005).
≈ marks a conversion by molar mass, not a printed value.

Key:
[1] = test system: Leishmania donovani; experiment: Antileishmanial activity against Leishmania donovani promastigotes after 48 hrs by alamar blue assay; format: functional, organism-based
Procedure, shortened: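 IC50 (µg/mL) was determined in two separate tests against Leishmania donovani, and the mean of the tests was reported. IC90 was also determined.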

[2] = test system: Staphylococcus aureus; experiment: Antimicrobial activity against Staphylococcus aureus by NCCLS method; format: functional, organism-based
[3] = test system: Staphylococcus aureus; experiment: Antimicrobial activity against methicillin-resistant Staphylococcus aureus by NCCLS method; format: functional, organism-based
[4] = test system: Mycobacterium intracellulare; experiment: Antimicrobial activity against Mycobacterium intracellular by alamar blue test; format: functional, organism-based
[5] = test system: Plasmodium falciparum; experiment: Antiplasmodial activity against Plasmodium falciparum D6; format: functional, organism-based
[6] = Selectivity index, ratio of IC50 for african green monkey (Cercopithecus aethiops) Vero cells to IC50 for Plasmodium falciparum D6; format: toxicity, cell-based; details: read-out: Selectivity Index
Procedure, shortened: (§1)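 The index was calculated as the VERO (monkey kidney cell line) IC50 divided by the IC50 against the respective P. falciparum clone.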

[7] = test system: Plasmodium falciparum; experiment: Antiplasmodial activity against Plasmodium falciparum W2; format: functional, organism-based
[8] = Selectivity index, ratio of IC50 for african green monkey (Cercopithecus aethiops) Vero cells to IC50 for Plasmodium falciparum W2; format: toxicity, cell-based; details: read-out: Selectivity Index; procedure, shortened: as §1
[9] = test system: Vero; experiment: Cytotoxicity against african green monkey Vero cells; format: cell-based; details: Chlorocebus sabaeus
[10] = Selectivity index, ratio of IC50 for african green monkey VERO cells to IC50 for Leishmania donovani; format: toxicity, cell-based; details: read-out: Selectivity Index
Procedure, shortened: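 The index was calculated as the VERO cell IC50 divided by the mean IC50 against L. donovani from the two tests.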

[11] = test system: Leishmania mexicana; experiment: Antileishmanial activity against Leishmania mexicana; format: functional, organism-based

Structure (SMILES) | IC50 [1] [µg/mL] | IC90 [1] [µg/mL] | IC50 [2] [µg/mL] | IC50 [3] [µg/mL] | IC50 [4] [µg/mL] | IC50 [5] [µg/mL] | selectivity ratio [6] | IC50 [7] [µg/mL] | selectivity ratio [8] | IC50 [9] [µg/mL] | selectivity ratio [10] | IC50 [11] [µg/mL]
CC1=C(O)C(=O)C=C2C1=CC=C1[C@@]2(C)CC[C@@]2(C)[C@@H]3C[C@@H](CO)CC[C@]3(C)CC[C@]12C | 0.027 (≈ 0.0639 µM) | 0.057 (≈ 0.135 µM) | 0.65 (≈ 1.54 µM) | 0.7 (≈ 1.66 µM) | 15 (≈ 35.5 µM) | 0.068 (≈ 0.161 µM) | 31 | 0.068 (≈ 0.161 µM) | 31 | 2.1 (≈ 4.97 µM) | 31 | –
C[C@@H]1CC[C@H]2[C@@H](C)C(=O)O[C@@H]3O[C@@]4(C)CC[C@@H]1[C@]32OO4 [ARTEMISININ] | – | – | – | – | – | – | – | 0.0018 (≈ 0.00638 µM) | – | – | – | –
C[C@@H]1[C@H](O)[C@@H](C)/C=C/C=C/C=C/C=C/C=C/C=C/C=C/[C@H](O[C@@H]2O[C@H](C)[C@@H](O)[C@H](N)[C@@H]2O)C[C@@H]2O[C@](O)(C[C@@H](O)C[C@@H](O)[C@H](O)CC[C@@H](O)C[C@@H](O)CC(=O)O[C@H]1C)C[C@H](O)[C@H]2C(=O)O [AMPHOTERICIN B] | 0.11 (≈ 0.119 µM) | 0.23 (≈ 0.249 µM) | – | – | – | – | – | – | – | 6.5 (≈ 7.03 µM) | 59 | –
C=C1CC[C@]2(C)CC[C@]3(C)C4=CC=C5C(=CC(=O)C(O)=C5C)[C@]4(C)CC[C@@]3(C)[C@@H]2C1 [ISOIGUESTERIN] | 0.032 (≈ 0.0791 µM) | 0.055 (≈ 0.136 µM) | 0.85 (≈ 2.1 µM) | 0.85 (≈ 2.1 µM) | 4.5 (≈ 11.1 µM) | 0.2 (≈ 0.494 µM) | 3.4 | 0.17 (≈ 0.42 µM) | 3.9 | 1.6 (≈ 3.95 µM) | 50 | 0.035 (≈ 0.0865 µM)
